Assays:
Type in all cases: functional
[1] = system: PC-3; experiment: Anticancer activity against human PC-3 cells assessed as cell doubling measured for 72 hrs by DAPI staining based analysis
[2] = system: COLO 320DM; experiment: Anticancer activity against human COLO 320DM cells assessed as cell growth inhibition measured after 72 hrs by DAPI staining based analysis
Summary of the method: (§1)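 Cells were seeded, and DNA content at 24 h after seeding (T0) was read by imaging of fixed, DAPI-stained cells. Cells were then exposed to a range of drug concentrations for a further 72 h (T72) and DNA content was read again. T72 values were normalized to T0, and GI50 was taken from curve fits as the concentration giving 50% growth inhibition relative to T0 and Ymax.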

[3] = system: HOP-62; experiment: Anticancer activity against human HOP-62 cells assessed as cell growth inhibition measured after 72 hrs by DAPI staining based analysis
[4] = system: SW 954; experiment: Anticancer activity against human SW 954 cells assessed as cell growth inhibition measured after 72 hrs by DAPI staining based analysis
[5] = system: KM12; experiment: Anticancer activity against human KM12 cells assessed as cell growth inhibition measured after 72 hrs by DAPI staining based analysis
[6] = system: UACC-62; experiment: Anticancer activity against human UACC-62 cells assessed as cell doubling measured for 72 hrs by DAPI staining based analysis
[7] = system: SCC-15; experiment: Anticancer activity against human SCC-15 cells assessed as cell growth inhibition measured after 72 hrs by DAPI staining based analysis
[8] = system: U2OS; experiment: Anticancer activity against human U2OS cells assessed as cell growth inhibition measured after 72 hrs by DAPI staining based analysis
[9] = system: NCI-H596; experiment: Anticancer activity against human NCI-H596 cells assessed as cell growth inhibition measured after 72 hrs by DAPI staining based analysis
[10] = system: CAKI-2; experiment: Anticancer activity against human CAKI-2 cells assessed as cell growth inhibition measured after 72 hrs by DAPI staining based analysis; summary of the method: as §1
[11] = system: SW480; experiment: Anticancer activity against human SW480 cells assessed as cell doubling measured for 72 hrs by DAPI staining based analysis
[12] = system: IGROV-1; experiment: Anticancer activity against human IGROV-1 cells assessed as cell growth inhibition measured after 72 hrs by DAPI staining based analysis
[13] = system: JEG-3; experiment: Anticancer activity against human JEG-3 cells assessed as cell growth inhibition measured after 72 hrs by DAPI staining based analysis
[14] = system: CESS; experiment: Anticancer activity against human CESS cells assessed as cell growth inhibition measured after 72 hrs by DAPI staining based analysis; summary of the method: as §1
[15] = system: SW-403; experiment: Anticancer activity against human SW403 cells assessed as cell growth inhibition measured after 72 hrs by DAPI staining based analysis
[16] = system: DB; experiment: Anticancer activity against human DB cells assessed as cell growth inhibition measured after 72 hrs by DAPI staining based analysis
Summary of the method: (§2)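 Cells seeded, DAPI-stained DNA content of fixed cells read by imaging 24 h after seeding (T0), and again after a further 72 h exposure to a range of drug concentrations (T72). T72 values were normalized to T0. Curve fits gave the concentration producing 50% growth inhibition relative to T0 and Ymax (GI50).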

[17] = system: Capan-2; experiment: Anticancer activity against human Capan-2 cells assessed as cell growth inhibition measured after 72 hrs by DAPI staining based analysis; summary of the method: as §2
[18] = system: U-251; experiment: Anticancer activity against human U-251 cells assessed as cell doubling measured for 72 hrs by DAPI staining based analysis
[19] = system: SNU1; experiment: Anticancer activity against human SNU1 cells assessed as cell growth inhibition measured after 72 hrs by DAPI staining based analysis
[20] = system: HT-29; experiment: Antitumor activity against human HT-29 cells in xenograft model assessed as difference between median time to endpoint time of treated versus control group at 62.5 mg/kg
[21] = system: NCI-H2122; experiment: Anticancer activity against human NCI-H2122 cells assessed as cell growth inhibition measured after 72 hrs by DAPI staining based analysis
[22] = system: SNU-5; experiment: Anticancer activity against human SNU-5 cells assessed as cell doubling measured for 72 hrs by DAPI staining based analysis
[23] = system: OVCAR-4; experiment: Anticancer activity against human OVCAR-4 cells assessed as cell growth inhibition measured after 72 hrs by DAPI staining based analysis
[24] = system: SNU-5; experiment: Anticancer activity against human SNU-5 cells assessed as cell growth inhibition measured after 72 hrs by DAPI staining based analysis
[25] = system: SW 954; experiment: Anticancer activity against human SW 954 cells assessed as cell doubling measured for 72 hrs by DAPI staining based analysis
[26] = system: ARH-77; experiment: Anticancer activity against human ARH-77 cells assessed as cell growth inhibition measured after 72 hrs by DAPI staining based analysis
Summary of the method: (§3)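 Cells were seeded and, after 24 h, DNA content was read as T0. Cells were then exposed to varying drug concentrations for a further 72 h (T72). Fixed cells were DAPI-stained and DNA content measured by automated imaging. T72 values were normalized to T0. GI50 is the concentration giving 50% growth inhibition between T0 and Ymax, obtained by curve fitting.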

[27] = system: 786-0; experiment: Anticancer activity against human 786-0 cells assessed as cell growth inhibition measured after 72 hrs by DAPI staining based analysis; summary of the method: as §3
[28] = system: A-427; experiment: Anticancer activity against human A-427 cells assessed as cell doubling measured for 72 hrs by DAPI staining based analysis
[29] = system: A549; experiment: Antitumor activity against human A549 cells in xenograft model assessed as tumor growth delay at 125 mg/kg relative to control
[30] = system: HuP-T4; experiment: Anticancer activity against human HuP-T4 cells assessed as cell growth inhibition measured after 72 hrs by DAPI staining based analysis
[31] = system: MDA-MB-175-VII; experiment: Anticancer activity against human MDA-MB-175-VII cells assessed as cell growth inhibition measured after 72 hrs by DAPI staining based analysis
[32] = system: SCC-25; experiment: Anticancer activity against human SCC-25 cells assessed as cell growth inhibition measured after 72 hrs by DAPI staining based analysis
[33] = Antitumor activity against human MV-522 cells in xenograft model assessed as difference between median time to endpoint time of treated versus control group at 125 mg/kg
[34] = system: SK-NEP-1; experiment: Anticancer activity against human SK-NEP-1 cells assessed as cell doubling measured for 72 hrs by DAPI staining based analysis
[35] = system: NCI-H460; experiment: Anticancer activity against human NCI-H460 cells assessed as cell growth inhibition measured after 72 hrs by DAPI staining based analysis
[36] = Anticancer activity against human MV-522 cells assessed as cell growth inhibition measured after 72 hrs by DAPI staining based analysis; settings: MV522
[37] = Anticancer activity against human TE 381.T cells assessed as cell doubling measured for 72 hrs by DAPI staining based analysis
[38] = system: 639-V; experiment: Anticancer activity against human 639-V cells assessed as cell growth inhibition measured after 72 hrs by DAPI staining based analysis; summary of the method: as §3
[39] = system: NCI-H358; experiment: Anticancer activity against human NCI-H358 cells assessed as cell growth inhibition measured after 72 hrs by DAPI staining based analysis
[40] = system: SN12C; experiment: Anticancer activity against human SN12C cells assessed as cell doubling measured for 72 hrs by DAPI staining based analysis

CC(C)Oc1ccc(C(=O)N[C@H](CNC(=O)CN(C)C)Cc2ccc(-c3cn4cccc([C@H](C)O)c4n3)cc2)cc1Cl [GSK-923295A]
Activity [1]: 3.07 | GI50 [2]: 306 nM | GI50 [3]: 20 nM | GI50 [4]: 22 nM | GI50 [5]: 56 nM | Activity [6]: 2.12 | GI50 [7]: 63 nM | GI50 [8]: 45 nM | GI50 [9]: 5020 nM | GI50 [10]: 25 nM | Activity [11]: 2.21 | GI50 [12]: 31 nM | GI50 [13]: 25 nM | GI50 [14]: 19 nM | GI50 [15]: 24 nM | GI50 [16]: 21 nM | GI50 [17]: 119 nM | Activity [18]: 3.04 | GI50 [19]: > 10000 nM | Time [20]: 2.7 days | GI50 [21]: 29 nM | Activity [22]: 1.47 | GI50 [23]: 30 nM | GI50 [24]: 88 nM | Activity [25]: 1.62 | GI50 [26]: 34 nM | GI50 [27]: 45 nM | Activity [28]: 2.46 | Activity [29]: 73% | GI50 [30]: 158 nM | GI50 [31]: 23 nM | GI50 [32]: 23 nM | Time [33]: 26.3 days | Activity [34]: 1.74 | GI50 [35]: 29 nM | GI50 [36]: 48 nM | Activity [37]: 1.92 | GI50 [38]: 27 nM | GI50 [39]: 18 nM | Activity [40]: 2.47
